Data set [1] has as its target WT, W256L, and F263L mutant S1P3 (Homo sapiens, UniProt Q99500). Kind of data set: [33P]S1P radioligand binding and competition, Jump-In CHO cells. The conditions noted are these: 0.1 nM [33P]S1P, W256L and F263L Jump-In cell lines (all cell lines). In outline: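 Jump-In TI CHO-K cells (5 × 105) stably expressing WT, W256L or F263L S1P3, serum-starved 4 h. Incubated 30 min at 4 °C with 0.1 nM [33P]S1P plus increasing competitor in 20 mM Tris-HCl pH 7.5, NaCl, NaF, EDTA, Na3VO4, 0.5% fatty-acid-free BSA and protease inhibitors. Washed three times cold, lysed in 0.5% SDS, scintillation-counted. Normalized to each line's uncompeted binding (100%).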

The target in data set [2] is T1, S1P3 (Homo sapiens, UniProt Q99500). As to the kind of experiment: Ligand-induced ERK phosphorylation. It is filed as cell-based. The conditions noted are these: for ERK phosphorylation response: WT S1P3 Jump-In CHO cells. In outline:
(§1)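 Jump-In TI CHO-K cells carrying N-terminal triple-HA-tagged WT or point-mutant S1P3, stably retargeted and selected 4 weeks with blasticidin 10 μg/mL. Serum-starved 4 h, then exposed 5 min to increasing agonist. For antagonism, 1 uM antagonist was added 15 min beforehand or premixed with agonist. Phospho-p44/42 MAPK (Thr202/Tyr204) measured by sandwich ELISA; EC50 fitted from dose-response curves.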

Data set [3] can be described thus: Stability in biological systems. It is filed as in vitro ADME.
The test system of data set [4] is full panel of S1P receptors. Kind of data set: Profiling against the full panel of S1P receptors. Conditions: Supporting Table S3. In kind it is cell-based.
The nature of a further data set: Solubility. It is filed as physicochemical.
For a further data set, the system named is S1P1. The conditions noted are these: read-out: S1P1 EC50; in vitro; cited from earlier work.
Data set [5] addresses T1, S1P3. Kind of data set: S1P3-NFAT β-lactamase reporter. Conditions: S1P3-CHO cells, calcium flux dependent β-lactamase assay. It is filed as cell-based. Summed up: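 CHO cells stably expressing human S1P3 and an NFAT-β-lactamase reporter, plated at 1 × 10^6/mL in phenol red-free DMEM with 0.5% charcoal/dextran FBS and held overnight at 37°C, 5% CO2. S1P dilution series plus six fixed allosteric-agonist levels (EC0–EC80), single-agonist controls, 4 h at 37°C. β-Lactamase FRET substrate with probenecid added, 2 h at room temperature. Read at ex 405 / em 535 and 460 nm. Mean ± SEM.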
A general note: Calcium flux is commonly read through the fluorescence of an indicator in the cells.

In the next data set the target is M98A mutant S1P3 (Homo sapiens, UniProt Q99500, M98A). Kind of data set: ERK phosphorylation, M98A mutant S1P3 Jump-In CHO cells. In kind it is cell-based. In outline:
as §1

A further data set relates to S1P5. The conditions noted are these: read-out: S1P5 EC50; in vitro; cited from earlier work.
For a further data set, the target named is R114A mutant S1P3 (Homo sapiens, UniProt Q99500, R114A). As to the kind of experiment: ERK phosphorylation, R114A mutant S1P3 Jump-In CHO cells. In kind it is cell-based. The conditions noted are these: R114A mutant vs WT. In outline:
as §1

Data set [6] concerns the target T2, F263L S1P3 (Homo sapiens, UniProt Q99500, F263L). Kind of data set: MAPmates multiplex assay pERK1/2. In kind it is cell-based.
The test system of another data set is S1P4. The conditions noted are these: read-out: S1P4 EC50; in vitro; cited from earlier work.
In a further data set the test system is S1P2. The conditions noted are these: read-out: S1P2 EC50; in vitro; cited from earlier work.
Data set [7] deals with panel of 55 GPCRs, ion channels, and transporters. Kind of data set: Ricerca profiling panel.
The target of the next data set is W256L S1P3 (Homo sapiens, UniProt Q99500, W256L). Kind of data set: ERK phosphorylation, W256L mutant S1P3. It is filed as cell-based. Conditions: ERK phosphorylation assay, vs WT. In outline:
as §1

Data set [8] addresses T2, F263L S1P3. As to the kind of experiment: ERK phosphorylation, F263L mutant S1P3. Conditions: ERK phosphorylation assay, vs WT. It is filed as cell-based. Summed up: as §1
Data set [9] concerns the target T1, S1P3. As to the kind of experiment: Receptor assays coupled to Gi and Gq. It is filed as cell-based. The conditions noted are these: ERK phosphorylation, calcium flux, β-arrestin, NFAT-β-lactamase assays.
Setting [10] is: ERK phosphorylation, SPM-242 at 1 uM.

The values below come from paper PMC3528827 (ACS chemical biology, 2012).

T1 sequence (Q99500 whole entry): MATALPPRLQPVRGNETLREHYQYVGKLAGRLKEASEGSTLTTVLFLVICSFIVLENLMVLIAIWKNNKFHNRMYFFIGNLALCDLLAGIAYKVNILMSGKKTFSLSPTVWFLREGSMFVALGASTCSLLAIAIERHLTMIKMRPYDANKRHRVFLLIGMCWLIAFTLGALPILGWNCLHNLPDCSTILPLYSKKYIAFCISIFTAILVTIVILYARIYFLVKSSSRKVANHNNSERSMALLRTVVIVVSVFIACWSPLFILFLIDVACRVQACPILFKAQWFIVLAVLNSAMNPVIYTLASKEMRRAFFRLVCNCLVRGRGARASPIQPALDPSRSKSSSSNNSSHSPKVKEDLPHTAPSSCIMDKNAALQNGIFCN
WT, W256L, and F263L mutant S1P3, sequence (Q99500 whole entry W256L/F263L): as the sequence (Q99500 whole entry) above, with W256L, F263L counted along it
T2 sequence (Q99500 whole entry F263L): as the sequence (Q99500 whole entry) above, with F263L counted along it
R114A mutant S1P3, sequence (Q99500 whole entry R114A): as the sequence (Q99500 whole entry) above, with R114A counted along it
M98A mutant S1P3, sequence (Q99500 whole entry M98A): as the sequence (Q99500 whole entry) above, with M98A counted along it
W256L S1P3, sequence (Q99500 whole entry W256L): as the sequence (Q99500 whole entry) above, with W256L counted along it

Consider `NC(CO)(CCc1ccc(Sc2cccc(O)c2)cc1Cl)COP(=O)(O)O` (single isomer, unassigned; (+)) [SPM-242, (+)-2-amino-4-(2-chloro-4-((3-hydroxyphenyl)thio)phenyl)-2-(hydroxymethyl)butyl dihydrogen phosphate], for which the “competition for [33P]S1P binding” value in data set [1] is “reversed [^33P]S1P binding competitively in a dose dependent manner”. On S1P3 [2] (setting [10]), the “right-shift of the concentration response curve of S1P” value stood at 152 fold and the “shift of the concentration response curve of CYM-5541” value is recorded as 6 fold. In data set [3], the “stability of phosphate-ester bond” value is reported as “extremely labile”. Further, the “selectivity among S1P receptors” value in [4] is on record as “selective for S1P3”. In addition, the solubility entry in the data set “Solubility” is reported as “low solubility”.
The term EC50 denotes the concentration needed to bring the measured effect to its halfway point. For `O=C(c1cc(C2CC2)on1)N(C1CCCCC1)C1CCCCC1` [CYM-5541, N,N-dicyclohexyl(5-cyclopropylisoxazol-3-yl)carboxamide], the half-maximal effective concentration (EC50) with S1P1 was more than 10 µM; with S1P5, more than 25 µM; in the data set on S1P4, more than 50 µM; with S1P2, more than 50 µM. In addition, the “response on co-application of S1P and CYM-5541” value on S1P3 [5] was “additive and no synergy was observed”. In data set [1], the “competition for [33P]S1P binding” value is recorded as “unable to compete”. The ERK phosphorylation response entry was “agonist dose-dependent ERK phosphorylation” at M98A mutant S1P3; “agonist dose-dependent ERK phosphorylation” on S1P3 [2]; “comparable for WT and R114A” at R114A mutant S1P3. Further, the “agonist efficacy: maximum level of ERK phosphorylation compared with S1P” value on S1P3 [2] (WT S1P3 Jump-In stable CHO cells) was “full agonist”. Also, on F263L S1P3 [6], the “receptor activation (pERK1/2) compared to WT S1P3” value is reported as “significantly diminished receptor activation”. In data set [7], the “activity in Ricerca profiling panel” value is “no significant activities”. The solubility entry in “Solubility” is reported as “low solubility”. Also, at W256L S1P3, the “effect of W256L mutation on ligand-induced receptor activation” value is reported as “did not affect”. In addition, on F263L S1P3 [8], the “effect of F263L mutation on ligand-induced receptor activation” value is reported as “shifted CYM-5541-induced receptor activation”. Besides, the “signalling bias compared to S1P” value at S1P3 [9] is recorded as “no such differences were observed”.
With `CCCCCCCCCCCCC/C=C/[C@@H](O)[C@@H](N)COP(=O)(O)O` [S1P, Sphingosine 1-phosphate, reference compound], the “competition for [33P]S1P binding” value in data set [1] is listed as “competitively reversed in a dose dependent manner”. In addition, the ERK phosphorylation response entry on M98A mutant S1P3 is on record as “agonist dose-dependent ERK phosphorylation”; at S1P3 [2] it was “agonist dose-dependent ERK phosphorylation”; at R114A mutant S1P3 it was “unable to respond”. Also, the “effect of W256L mutation on ligand-induced receptor activation” value at W256L S1P3 is “did not affect”. The “effect of F263L mutation on ligand-induced receptor activation” value at F263L S1P3 [8] is “not S1P-induced activation”.
